Data taken from ChEMBL document CHEMBL1145458, “Novel vanilloid receptor-1 antagonists: 1. Conformationally restricted analogues of trans-cinnamides” (J Med Chem, 2007).
The source made the active and inactive calls. The rule behind the calls is not given here.

Tests used:
[1] = molecular target: T1, Transient receptor potential cation channel subfamily V member 1 (Rattus norvegicus, UniProt O35433); test: Antagonist activity at rat TRPV1 expressed in CHO cells assessed as inhibition of capsaicin-induced calcium influx; type: functional, cell-based
Summary of the method: (§1)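 Human or rat TRPV1-CHO cells were preincubated with compound for 2 min at room temperature in HBSS with 0.1 mg/mL BSA and 1 mM HEPES pH 7.4. Cells were washed and radioactivity counted. IC50 is the mean of at least two experiments, triplicate per concentration, ±SEM.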

[2] = molecular target: T2, Transient receptor potential cation channel subfamily V member 1 (Homo sapiens, UniProt Q8NER1); test: Agonist activity at TRPV1 expressed in CHO cells; type: functional, cell-based
[3] = molecular target: T1, Transient receptor potential cation channel subfamily V member 1; test: Antagonist activity at rat TRPV1 expressed in CHO cells assessed as inhibition of acid-induced calcium influx; type: functional, cell-based
Summary of the method: (§2)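 CHO cells stably transfected with human or rat TRPV1 were preincubated with compound for 2 min at room temperature. After washout, uptake was read by scintillation counting. IC50 values come from inhibition curves, averaging at least two experiments run in triplicate.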

[4] = AUC (0-infinity) in Sprague-Dawley rat at 3 mg/kg, iv; type: ADME, organism-based; design: time infinity, dose 3 mg/kg, route intravenous; conditions: plasma
[5] = Half life in Sprague-Dawley rat at 2 mg/kg, iv; type: ADME, organism-based; design: dose 2 mg/kg, route intravenous; conditions: in vivo
Summary of the method: (§3)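 Male Sprague-Dawley rats received a single intravenous dose of 2 mg/kg given as a solution in DMSO. Plasma AUC0-∞, clearance, Vss and t1/2 were derived. Values are means of n = 2 animals per study, or of four studies.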

[6] = molecular target: T2, Transient receptor potential cation channel subfamily V member 1; test: Antagonist activity at human TRPV1 expressed in CHO cells assessed as inhibition of capsaicin-induced calcium influx; type: functional, cell-based; summary of the method: as §1
[7] = Cmax in Sprague-Dawley rat at 5 mg/kg, po; type: ADME, organism-based; design: dose 5 mg/kg, route oral; conditions: in vivo
Summary of the method: (§4)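 Sprague-Dawley rats were dosed orally at 5 mg/kg as a suspension in 5% Tween 80 in Oraplus. Cmax, tmax, AUC0-∞ and oral bioavailability were determined. Values are means of n = 2 animals per study, or of five studies.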

[8] = AUC (0-infinity) in Sprague-Dawley rat at 2 mg/kg, iv; type: ADME, organism-based; design: time infinity, dose 2 mg/kg, route intravenous; conditions: plasma; summary of the method: as §3
[9] = Tmax in Sprague-Dawley rat at 5 mg/kg, po; type: ADME, organism-based; design: dose 5 mg/kg, route oral; conditions: in vivo; summary of the method: as §4
[10] = AUC (0-infinity) in Sprague-Dawley rat at 5 mg/kg, po; type: ADME, organism-based; design: time infinity, dose 5 mg/kg, route oral; conditions: plasma; summary of the method: as §4
[11] = Bioavailability in Sprague-Dawley rat at 5 mg/kg, po; type: ADME, organism-based; conditions: in vivo; summary of the method: as §4
[12] = molecular target: T2, Transient receptor potential cation channel subfamily V member 1; test: Antagonist activity at human TRPV1 expressed in CHO cells assessed as inhibition of acid-induced calcium influx; type: functional, cell-based; summary of the method: as §2
[13] = Volume of distribution at steady state in Sprague-Dawley rat at 2 mg/kg, iv; type: ADME, organism-based; design: dose 2 mg/kg, route intravenous; conditions: in vivo, read-out: Vss; summary of the method: as §3
[14] = Clearance in Sprague-Dawley rat at 2 mg/kg, iv; type: ADME, organism-based; design: dose 2 mg/kg, route intravenous; conditions: in vivo; summary of the method: as §3
Rattus norvegicus = test: Blockade of capsaicin-induced hypothermic response in Sprague-Dawley rat at 40 mg/kg, po; type: functional, organism-based; design: dose 40 mg/kg
Summary of the method: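 Male Sprague-Dawley rats (175–250 g) had core temperature monitored by radiotelemetry, with a 30 min baseline. Compound or vehicle was given by oral gavage in OraPlus/5% Tween-80 (5 mL/kg), at 40 mg/kg p.o., n = 8 per group. After 90 min, capsaicin 10 mg/kg or vehicle was injected intraperitoneally.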

T2 sequence (Q8NER1 whole entry): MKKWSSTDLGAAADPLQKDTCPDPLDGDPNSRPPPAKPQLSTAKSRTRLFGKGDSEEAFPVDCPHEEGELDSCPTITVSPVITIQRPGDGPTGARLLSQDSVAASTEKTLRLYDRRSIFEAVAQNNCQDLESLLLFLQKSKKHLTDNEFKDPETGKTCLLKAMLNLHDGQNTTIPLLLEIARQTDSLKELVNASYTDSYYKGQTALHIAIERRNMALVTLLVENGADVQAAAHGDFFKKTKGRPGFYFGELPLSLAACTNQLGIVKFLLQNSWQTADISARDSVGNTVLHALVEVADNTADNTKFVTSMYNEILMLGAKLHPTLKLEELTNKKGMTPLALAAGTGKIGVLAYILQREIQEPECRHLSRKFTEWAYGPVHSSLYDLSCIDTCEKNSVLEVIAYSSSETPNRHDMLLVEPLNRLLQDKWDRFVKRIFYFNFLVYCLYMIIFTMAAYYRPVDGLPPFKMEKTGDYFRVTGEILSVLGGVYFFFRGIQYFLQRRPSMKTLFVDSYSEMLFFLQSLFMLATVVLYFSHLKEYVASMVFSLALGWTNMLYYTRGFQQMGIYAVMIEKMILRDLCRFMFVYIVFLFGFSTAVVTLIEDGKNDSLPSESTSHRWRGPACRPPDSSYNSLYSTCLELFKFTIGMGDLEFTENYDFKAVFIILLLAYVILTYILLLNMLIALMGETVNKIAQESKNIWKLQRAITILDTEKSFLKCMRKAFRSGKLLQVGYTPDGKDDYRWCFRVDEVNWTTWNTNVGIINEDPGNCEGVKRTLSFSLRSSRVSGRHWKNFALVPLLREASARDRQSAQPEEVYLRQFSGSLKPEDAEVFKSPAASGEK
T1 sequence (O35433 whole entry): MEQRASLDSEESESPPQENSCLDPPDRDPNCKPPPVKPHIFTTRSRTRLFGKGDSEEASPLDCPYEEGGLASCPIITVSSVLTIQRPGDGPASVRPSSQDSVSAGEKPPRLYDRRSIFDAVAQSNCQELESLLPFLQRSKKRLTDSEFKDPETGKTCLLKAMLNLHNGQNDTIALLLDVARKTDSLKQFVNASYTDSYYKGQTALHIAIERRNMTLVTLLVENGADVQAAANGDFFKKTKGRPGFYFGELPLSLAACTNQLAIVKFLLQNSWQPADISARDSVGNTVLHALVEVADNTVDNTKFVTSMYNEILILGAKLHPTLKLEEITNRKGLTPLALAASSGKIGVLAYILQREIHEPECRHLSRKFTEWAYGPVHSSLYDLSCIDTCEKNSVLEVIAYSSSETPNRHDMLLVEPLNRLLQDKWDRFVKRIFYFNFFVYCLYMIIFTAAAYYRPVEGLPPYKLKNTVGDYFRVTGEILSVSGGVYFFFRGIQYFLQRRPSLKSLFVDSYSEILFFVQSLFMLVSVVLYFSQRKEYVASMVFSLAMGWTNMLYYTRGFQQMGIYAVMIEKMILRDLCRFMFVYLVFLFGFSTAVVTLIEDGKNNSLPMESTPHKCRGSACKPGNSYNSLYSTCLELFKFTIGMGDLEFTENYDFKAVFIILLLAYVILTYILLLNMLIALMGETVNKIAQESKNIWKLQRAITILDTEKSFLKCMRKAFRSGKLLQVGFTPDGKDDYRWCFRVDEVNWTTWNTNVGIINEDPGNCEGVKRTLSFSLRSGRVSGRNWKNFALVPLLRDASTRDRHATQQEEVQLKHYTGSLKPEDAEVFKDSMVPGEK

| Compound | IC50 [1] [nM] | EC50 [2] [µM] | IC50 [3] [µM] | also measured |
| --- | --- | --- | --- | --- |
| CC(C)(C)c1ccc(/C=C/C(=O)Nc2ccc3c(c2)OCCO3)cc1 |  | > 4 |  | AUC(0-inf) [4]: 680 ng·h/mL |
| FC(F)(F)c1ccc(-c2cc(Nc3ccc4cccnc4c3)ncn2)cc1 |  | > 4 | 0.0066 | half-life [5]: 102 min; IC50 [6]: 0.6 nM; Cmax [7]: 26 ng/mL; AUC(0-inf) [8]: 320 ng·h/mL; Tmax [9]: 5 h; AUC(0-inf) [10]: 94 ng·h/mL; bioavailability [11]: 6%; IC50 [12]: 0.3 nM; Vd [13]: 3 L/kg; clearance [14]: 51.7 mL/min/kg |
| CN(c1ccc2c(c1)OCCO2)c1cc(-c2ccc(C(C)(C)C)cc2)ncn1 | > 4000 | > 4 | 2.2 |  |
| CC(C)(C)c1ccc(-c2cc(Oc3ccc4c(c3)OCCO4)ncn2)cc1 |  | > 4 | 0.67 |  |
| CC(C)(C)c1ccc(Cc2cccn(-c3ccc4c(c3)OCCO4)c2=O)cc1 | > 4000 | > 4 | > 4 |  |
| CC(C)(C)c1ccc(-c2cc(Cc3ccc4c(c3)OCCO4)ncn2)cc1 | 914 | > 4 | > 4 |  |
| CC(C)(C)c1ccc(/C=C2\CCCN(c3ccc4c(c3)OCCO4)C2=O)cc1 | > 4000 | > 4 | > 4 |  |
| CC(C)(C)c1ccc(-c2cc(Nc3ccc4cccnc4c3)ncn2)cc1 | 2 | > 4 | 0.022 | half-life [5]: 96 min; IC50 [6]: 1.9 nM; Cmax [7]: 34 ng/mL; AUC(0-inf) [8]: 340 ng·h/mL; Tmax [9]: 0.5 h; AUC(0-inf) [10]: 79 ng·h/mL; bioavailability [11]: 5%; IC50 [12]: 6.9 nM; Vd [13]: 3.1 L/kg; clearance [14]: 48.3 mL/min/kg |
| FC(F)(F)c1ccc(-c2cc(Nc3ccc4c(c3)OCCO4)ncn2)cc1 | 430 | > 4 | 1.2 | IC50 [6]: 120 nM; IC50 [12]: 250 nM |
| FC(F)(F)c1ccc(-c2cc(Oc3ccc4cccnc4c3)ncn2)cc1 |  | > 4 |  | half-life [5]: 168 min; IC50 [6]: 3.7 nM; Cmax [7]: 300 ng/mL; AUC(0-inf) [8]: 1590 ng·h/mL; Tmax [9]: 1.2 h; Activity (Rattus norvegicus): Active; AUC(0-inf) [10]: 2040 ng·h/mL; bioavailability [11]: 31%; IC50 [12]: 4.2 nM; Vd [13]: 3 L/kg |

More lines, main results first:

| IC50 [1] [nM] | EC50 [2] [µM] | IC50 [3] [µM] | Compound | also measured |
| --- | --- | --- | --- | --- |
| > 4000 | > 4 | > 4 | CC(C)(C)c1ccc(-c2cccc(Nc3ccc4c(c3)OCCO4)c2)cc1 |  |
| 760 | > 4 | > 4 | CC(C)(C)c1ccc(-c2ncnc(Nc3ccc4c(c3)OCCO4)n2)cc1 |  |
| 1210 | > 4 | > 4 | CC(C)(C)c1ccc(-c2cncc(Nc3ccc4c(c3)OCCO4)c2)cc1 |  |
| 780 | > 4 | > 4 | CC(C)(C)c1ccc(-c2cnnc(Nc3ccc4c(c3)OCCO4)c2)cc1 |  |
| 230 | > 4 | 1.3 | CC(C)(C)c1ccc(-c2ccnc(Nc3ccc4c(c3)OCCO4)c2)cc1 |  |
| > 4000 | > 4 | > 4 | CC(C)(C)c1ccc(-c2cccc(Nc3ccc4c(c3)OCCO4)n2)cc1 |  |
| > 4000 | > 4 | > 4 | CC(C)(C)c1ccc(-c2cncc(Nc3ccc4c(c3)OCCO4)n2)cc1 |  |
| > 4000 | > 4 | > 4 | CC(C)(C)c1ccc(-c2cc(Nc3ccc4c(c3)OCCO4)ccn2)cc1 |  |
| 120 | > 4 | 0.68 | CC(C)(C)c1ccc(-c2cc(Nc3ccc4c(c3)OCCO4)ncn2)cc1 | IC50 [6]: 51 nM; IC50 [12]: 270 nM |
| > 4000 | > 4 | > 4 | CC(C)(C)c1ccc(-c2cc(Sc3ccc4c(c3)OCCO4)ncn2)cc1 |  |
| 840 | > 4 | > 4 | CC(C)(C)c1ccc(-c2cc(Nc3ccc4c(c3)OCCO4)cnn2)cc1 |  |
| > 4000 | > 4 | > 4 | CC(C)(C)c1ccc(-c2nccc(Nc3ccc4c(c3)OCCO4)n2)cc1 |  |
| > 4000 | > 4 | > 4 | CC(C)(C)c1ccc(-c2ccnc(Nc3ccc4c(c3)OCCO4)n2)cc1 |  |
